Assay results from ChEMBL document CHEMBL4145448, “Broad activity of diphenyleneiodonium analogues against Mycobacterium tuberculosis, malaria parasites and bacterial pathogens” (Eur J Med Chem, 2018).

What was measured:
[1] = Selectivity index, ratio of CC50 for human HepG2 cells in presence of 1% FBS to MIC for Klebsiella pneumoniae ATCC 13883; type: toxicity; settings: read-out: Selectivity Index
Acinetobacter baumannii [2] = test: Antibacterial activity against Acinetobacter baumannii isolate 07AC-336 after 18 hrs by broth microdilution method; type: functional; settings: isolate 07AC-336, 18 h
Method in brief: (§1)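 Broth microdilution per CLSI in cation-adjusted Mueller-Hinton broth. 100 µL inoculum (~10^6 cfu/mL in CaMHB) mixed with 100 µL CaMHB containing compound, 0 to 128 µM. Incubated 18 h at 37 °C. MIC taken as the lowest concentration with no visible growth. Polymyxin B served as positive control. Isolates were stored at -80 °C in tryptone soy broth with 20% glycerol.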

Pseudomonas aeruginosa [3] = test: Antibacterial activity against Pseudomonas aeruginosa ATCC 27853 after 18 hrs by broth microdilution method; type: functional; settings: ATCC 27853, 18 h; method in brief: as §1
Staphylococcus aureus = test: Antibacterial activity against methicillin-resistant Staphylococcus aureus ATCC 43300 after 18 hrs by broth microdilution method; type: functional; settings: ATCC 43300, 18 h; method in brief: as §1
[4] = Selectivity index, ratio of CC50 for human HepG2 cells in presence of 1% FBS to MIC for Acinetobacter baumannii isolate 07AC-336; type: toxicity; settings: read-out: Selectivity Index
[5] = Selectivity index, ratio of CC50 for human HepG2 cells in presence of 1% FBS to MIC for vancomycin-resistant Staphylococcus aureus ATCC 700699; type: toxicity; settings: read-out: Selectivity Index
Method in brief: (§2)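 Selectivity index is CC50 (1% FBS) divided by MIC. […] They then got compound at 300 to 0.14 µM (3-fold steps) for 24 h at 37 °C, 5% CO2. Resazurin (10 µM, 2 h) was read at ex/em 560/590 in duplicate wells. For MIC, CLSI broth microdilution was run in CaMHB with ~10^6 cfu/mL inoculum and 0–128 µM compound.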

Pseudomonas aeruginosa [6] = test: Antibacterial activity against Pseudomonas aeruginosa isolate M146201 after 18 hrs by broth microdilution method; type: functional; settings: isolate M146201, 18 h; method in brief: as §1
[7] = Selectivity index, ratio of CC50 for human HepG2 cells in presence of 1% FBS to MIC for Acinetobacter baumannii isolate 246-01-C; type: toxicity; settings: read-out: Selectivity Index
[8] = Selectivity index, ratio of CC50 for human HepG2 cells in presence of 1% FBS to MIC for vancomycin-resistant Enterococcus faecium ATCC 700221; type: toxicity; settings: read-out: Selectivity Index; method in brief: as §2
[9] = Selectivity index, ratio of CC50 for human HepG2 cells in presence of 1% FBS to MIC for Pseudomonas aeruginosa isolate M146201; type: toxicity; settings: read-out: Selectivity Index; method in brief: as §2
[10] = Selectivity index, ratio of CC50 for human HepG2 cells in presence of 1% FBS to IC50 for Plasmodium knowlesi YH1; type: toxicity; settings: read-out: Ratio IC50
[11] = Selectivity index, ratio of CC50 for human HepG2 cells in presence of 1% FBS to MIC for Pseudomonas aeruginosa QLD PSA 1; type: toxicity; settings: read-out: Selectivity Index; method in brief: as §2
Pseudomonas aeruginosa [12] = test: Antibacterial activity against Pseudomonas aeruginosa isolate 912 after 18 hrs by broth microdilution method; type: functional; settings: isolate 912, 18 h; method in brief: as §1
[13] = Selectivity index, ratio of CC50 for human HepG2 cells in presence of 1% FBS to MIC for Escherichia coli N2381; type: toxicity; settings: read-out: Selectivity Index
[14] = Selectivity index, ratio of CC50 for human HepG2 cells in presence of 1% FBS to MIC for Acinetobacter baumannii ATCC 17978 col10; type: toxicity; settings: read-out: Selectivity Index
[15] = Selectivity index, ratio of CC50 for human HepG2 cells in presence of 1% FBS to IC50 for drug-resistant GFP-fused Plasmodium falciparum D10; type: toxicity; settings: read-out: Ratio IC50
Klebsiella pneumoniae = test: Antibacterial activity against Klebsiella pneumoniae ATCC 13883 after 18 hrs by broth microdilution method; type: functional; settings: ATCC 13883, 18 h; method in brief: as §1
[16] = Selectivity index, ratio of CC50 for human HepG2 cells in presence of 1% FBS to MIC for Acinetobacter baumannii ATCC 17978; type: toxicity; settings: read-out: Selectivity Index
Plasmodium falciparum [17] = test: Growth inhibition of […] GFP-fused Plasmodium falciparum D10 after 90 hrs by ethidium bromide staining based flow cytometry; type: functional, organism-based; settings: D10, 90 h
Method in brief: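 Parasites cultured in human O+ erythrocytes in RPMI-HEPES pH 7.4 with hypoxanthine, NaHCO3, gentamicin and 0.5% Albumax II under 1% O2/4% CO2 at 37 °C. Synchronised to rings with heparin plus sorbitol. Set up at 1% parasitaemia and 1% haematocrit with 10x compound added. Cultured 90 h to next-cycle trophozoites. Stained with 10 µg/mL ethidium bromide for 1 h, washed, parasitaemia counted by flow cytometry with GFP gating.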

[18] = Selectivity index, ratio of CC50 for human HepG2 cells in presence of 1% FBS to MIC for methicillin-resistant Staphylococcus aureus ATCC 43300; type: toxicity; settings: read-out: Selectivity Index; method in brief: as §2
[19] = Selectivity index, ratio of CC50 for human HepG2 cells in presence of 1% FBS to MIC for Klebsiella pneumoniae isolate M320445; type: toxicity; settings: read-out: Selectivity Index
[20] = Selectivity index, ratio of CC50 for human HepG2 cells in presence of 1% FBS to MIC for Mycobacterium tuberculosis H37Rv ATCC 25618; type: toxicity; settings: read-out: Selectivity Index
Acinetobacter baumannii [21] = test: Antibacterial activity against Acinetobacter baumannii isolate 246-01-C after 18 hrs by broth microdilution method; type: functional; method in brief: as §1
Acinetobacter baumannii [22] = test: Antibacterial activity against Acinetobacter baumannii ATCC 19606 after 18 hrs by broth microdilution method; type: functional; settings: ATCC 19606 = CIP 70.34 = JCM 6841, 18 h; method in brief: as §1
Acinetobacter baumannii [23] = test: Antibacterial activity against Acinetobacter baumannii ATCC 17978 col10 after 18 hrs by broth microdilution method; type: functional; settings: ATCC 17978 col10, 18 h; method in brief: as §1
Plasmodium knowlesi [24] = test: Growth inhibition of Plasmodium knowlesi YH1 after 50 hrs by ethidium bromide staining based flow cytometry; type: functional, organism-based; settings: YH1, 50 h
Method in brief: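 P. knowlesi YH1 cultured in human O+ erythrocytes in RPMI-HEPES with 0.5% Albumax II under 1% O2/4% CO2. Ring-synchronised parasites set up at 1% parasitaemia and 1% haematocrit with compound. Cultured 50 h to late trophozoites of the next cycle. Stained 1 h with 10 µg/mL ethidium bromide and parasitaemia counted by flow cytometry.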

Plasmodium knowlesi [25] = test: microbe, parasite or virus in culture; settings: YH1, 90 h
Plasmodium falciparum [26] = test: microbe, parasite or virus in culture; settings: CS2, 90 h
[27] = Stability in cation-adjusted Mueller-Hinton broth at 37 degC after 1 day by LC-MS analysis; type: physicochemical; settings: 24 h
Method in brief: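 Compound was incubated under bacterial assay conditions: CaMHB, 37 °C, polypropylene microtitre wells. The species present were analysed by LCMS the next day.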

SMILES	selectivity ratio [1]	MIC (Acinetobacter baumannii [2])	MIC (Pseudomonas aeruginosa [3])	MIC (Staphylococcus aureus)	selectivity ratio [4]	selectivity ratio [5]	MIC (Pseudomonas aeruginosa [6])	selectivity ratio [7]	selectivity ratio [8]	selectivity ratio [9]	selectivity ratio [11]	MIC (Pseudomonas aeruginosa [12])	selectivity ratio [13]	selectivity ratio [14]	MIC (Klebsiella pneumoniae)	selectivity ratio [16]	selectivity ratio [18]	selectivity ratio [19]	selectivity ratio [20]	MIC (Acinetobacter baumannii [21])	further results
N#Cc1ccc2c(c1)-c1ccccc1[I+]2	0.63	71 µM	71 µM	1.1 µM	0.32	2.5	8.8 µM	0.13	20	2.5	0.13	8.8 µM	0.32	10	35 µM	5.1	20	0.32	78	18 µM	selectivity ratio [10]: 232; selectivity ratio [15]: 256; IC50 (Plasmodium falciparum [17]): 90 nM; MIC (Acinetobacter baumannii [22]): 18 µM; MIC (Acinetobacter baumannii [23]): 2.2 µM; IC50 (Plasmodium knowlesi [24]): 110 nM
Clc1cccc2c1-c1ccccc1[I+]2	0.15	< 0.27 µM	< 0.27 µM	1.1 µM	< 2.4	0.61	0.54 µM	< 2.4	< 2.4	1.2	1.2	< 0.27 µM	1.2	< 2.4	4.3 µM	< 2.4	0.61	0.08	2.4	< 0.27 µM	selectivity ratio [10]: 8.5; selectivity ratio [15]: 8.9; IC50 (Plasmodium falciparum [17]): 70 nM; MIC (Acinetobacter baumannii [22]): < 0.27 µM; MIC (Acinetobacter baumannii [23]): < 0.27 µM; IC50 (Plasmodium knowlesi [24]): 80 nM
c1ccc2c(c1)[I+]c1ccccc1-2	0.78	19 µM	75 µM	4.7 µM	1.6	1.6	9.3 µM	6.3	6.3	3.1	3.1	4.7 µM	0.78	50	37 µM	13	6.3	0.78	96	4.7 µM	IC50 (Plasmodium knowlesi [25]): 740 nM; IC50 (Plasmodium falciparum [26]): 40 nM; MIC (Acinetobacter baumannii [22]): 9.3 µM; MIC (Acinetobacter baumannii [23]): 0.58 µM
Cc1ccc2c(c1)[I+]c1ccccc1-2.O=S(=O)([O-])C(F)(F)F	0.05	18 µM	72 µM	4.5 µM	0.21	0.398	36 µM	0.21	0.81	0.11	> 0.05	4.5 µM	0.05	3.2	72 µM	0.81	0.81	0.11	6.4	18 µM	Stability [27]: Stable; MIC (Acinetobacter baumannii [22]): 9.1 µM; MIC (Acinetobacter baumannii [23]): 1.1 µM
Fc1cccc2c1-c1ccccc1[I+]2	1	1.1 µM	2.2 µM	2.2 µM	4.1	2.1	1.1 µM	< 16	8.2	4.1	1	4.5 µM	4.2	< 16	4.5 µM	8.2	2.1	0.51	16	< 0.28 µM	selectivity ratio [10]: 59; selectivity ratio [15]: 61; IC50 (Plasmodium falciparum [17]): 80 nM; MIC (Acinetobacter baumannii [22]): 0.56 µM; MIC (Acinetobacter baumannii [23]): < 0.28 µM; IC50 (Plasmodium knowlesi [24]): 80 nM
